From ChEMBL document CHEMBL2057133, “A 20S combined with a 22R configuration markedly increases both in vivo and in vitro biological activity of 1α,25-dihydroxy-22-methyl-2-methylene-19-norvitamin D3” (J Med Chem, 2012)
Activity calls are given as the source filed them. The calls are words filed in the database; no cut-off is given here.

Columns and labels:
Rattus norvegicus [1] = assay: Calcium mobilization in vitamin-D deficient weanling Sprague-Dawley rat intestine assessed as increase in serosal/mucosal calcium level at 32 to 35100 pmol, ip administered every 24 hrs for 4 consecutive days measured 24 hrs post last dose by everted gut sac method relative to vehicle treated control; assay type: functional, organism-based
HL-60 [2] = assay: Induction of human HL60 cell differentiation after 4 days by NBT reduction assay; assay type: functional; settings: HL-60, 96 h, read-out: ED50 (the source's name)
[3] = biological target: T1, Vitamin D3 receptor (Rattus norvegicus) (UniProt P13053); assay: Activation of VDR-mediated 24-hydroxylase transcription in rat osteosarcoma cells after 16 hrs by luciferase reporter gene assay
T1 sequence (whole entry): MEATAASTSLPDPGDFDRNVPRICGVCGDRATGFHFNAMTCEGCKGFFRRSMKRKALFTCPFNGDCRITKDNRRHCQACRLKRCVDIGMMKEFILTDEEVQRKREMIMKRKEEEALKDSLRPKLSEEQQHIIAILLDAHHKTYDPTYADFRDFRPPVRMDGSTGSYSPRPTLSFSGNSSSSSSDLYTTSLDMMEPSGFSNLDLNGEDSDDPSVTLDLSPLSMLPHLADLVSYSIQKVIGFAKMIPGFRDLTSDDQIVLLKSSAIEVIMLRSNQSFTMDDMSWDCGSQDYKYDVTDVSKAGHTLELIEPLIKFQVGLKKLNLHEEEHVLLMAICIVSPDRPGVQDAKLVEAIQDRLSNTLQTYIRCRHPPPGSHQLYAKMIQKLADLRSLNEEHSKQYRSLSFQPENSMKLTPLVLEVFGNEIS

HL-60 [4] = assay: Ratio of 1alpha,25-(OH)2D3 ED50 to compound ED50 for induction of human HL60 cell differentiation; assay type: functional
In short: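 HL-60 promyelocyte differentiation to monocytes was scored as the percentage of cells reducing nitro blue tetrazolium. ED50 is the concentration giving 50% maturation, from dose-response curves; the experiment was done twice in duplicate. The ratio is the average of 1α,25-(OH)2D3 ED50 over analogue ED50.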

Vitamin D3 receptor = biological target: T2, Vitamin D3 receptor (Rattus norvegicus, UniProt P13053); assay: Displacement of [3H]-1alpha,25(OH)2D3 from recombinant rat VDR after overnight incubation by scintillation counting
T2 sequence (P13053 whole entry): T1 sequence (whole entry)
In short: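 Competition assay using full-length recombinant rat VDR with radiolabeled 1α,25-(OH)2D3 at 1 nM. Ki was derived from dose-response curves using a Kd of 0.2 nM. Run in duplicate on two separate occasions.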

Rattus norvegicus [5] = assay: Calcium mobilization in vitamin-D deficient weanling Sprague-Dawley rat bone assessed as increase in serum calcium level at 32 to 35100 pmol, ip administered every 24 hrs for 4 consecutive days measured 24 hrs post last dose relative to vehicle treated control; assay type: functional, organism-based
In short: (§1)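 Male weanling Sprague-Dawley rats were fed Diet 11 (0.47% Ca) + AEK oil for 1 week, then 0.02% Ca + AEK oil for 3 weeks, then 0.47% Ca for 1 week, then 0.02% Ca for 2 weeks. Dosing began in the last week on 0.02% Ca: four daily intraperitoneal doses. Serum calcium was measured in neck blood 24 h after the last dose and expressed as the difference from vehicle controls. Mean ± SEM of 6 values.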

Rattus norvegicus [6] = assay: Calcium mobilization in vitamin-D deficient weanling Sprague-Dawley rat intestine assessed as increase in serosal/mucosal calcium level at 32 to 7020 pmol, ip administered every 24 hrs for 4 consecutive days measured 24 hrs post last dose by everted gut sac method relative to vehicle treated control; assay type: functional, organism-based
Rattus norvegicus [7] = assay: Calcium mobilization in vitamin-D deficient weanling Sprague-Dawley rat bone assessed as increase in serum calcium level at 32 to 70200 pmol, ip administered every 24 hrs for 4 consecutive days measured 24 hrs post last dose relative to vehicle treated control; assay type: functional, organism-based; in short: as §1
Rattus norvegicus [8] = assay: Calcium mobilization in vitamin-D deficient weanling Sprague-Dawley rat intestine assessed as increase in serosal/mucosal calcium level at 32 to 2340 pmol, ip administered every 24 hrs for 4 consecutive days measured 24 hrs post last dose by everted gut sac method relative to vehicle treated control; assay type: functional, organism-based
Rattus norvegicus [9] = assay: Calcium mobilization in vitamin-D deficient weanling Sprague-Dawley rat bone assessed as increase in serum calcium level at 32 to 2340 pmol, ip administered every 24 hrs for 4 consecutive days measured 24 hrs post last dose relative to vehicle treated control; assay type: functional, organism-based; in short: as §1

SMILES	EC50 (HL-60 [2])	ED50 [3]	Ki (Vitamin D3 receptor)	Activity (Rattus norvegicus [1])	Ratio ED50 (HL-60 [4])	Activity (Rattus norvegicus [5])	Activity (Rattus norvegicus [6])	Activity (Rattus norvegicus [7])	Activity (Rattus norvegicus [8])	Activity (Rattus norvegicus [9])
C=C1[C@H](O)CC(=C/C=C2\CCC[C@]3(C)[C@@H]([C@@H](C)C(C)(C)CCC(C)(C)O)CC[C@@H]23)C[C@H]1O	1 nM	0.6 nM	0.06 nM	inactive	2	inactive				
C=C1/C(=C\C=C2/CCC[C@]3(C)[C@@H]([C@H](C)CCCC(C)(C)O)CC[C@@H]23)C[C@@H](O)C[C@@H]1O							Active	Active		
C=C1[C@H](O)CC(=C/C=C2\CCC[C@]3(C)[C@@H]([C@H](C)[C@H](C)CCC(C)(C)O)CC[C@@H]23)C[C@H]1O	10 nM	5 nM	0.2 nM	Active	0.2	Active				
C=C1[C@H](O)CC(=C/C=C2\CCC[C@]3(C)[C@@H]([C@@H](C)[C@@H](C)CCC(C)(C)O)CC[C@@H]23)C[C@H]1O	20 nM	4 nM	10 nM	Active	0.1	Active				

More lines, in order of falling EC50 (HL-60 [2]), values ahead:

EC50 (HL-60 [2])	ED50 [3]	Ki (Vitamin D3 receptor)	SMILES	Activity (Rattus norvegicus [1])	Ratio ED50 (HL-60 [4])	Activity (Rattus norvegicus [5])	Activity (Rattus norvegicus [6])	Activity (Rattus norvegicus [7])	Activity (Rattus norvegicus [8])	Activity (Rattus norvegicus [9])
0.9 nM	0.03 nM	0.02 nM	C=C1[C@H](O)CC(=C/C=C2\CCC[C@]3(C)[C@@H]([C@H](C)C(C)(C)CCC(C)(C)O)CC[C@@H]23)C[C@H]1O	inactive	2.2	inactive				
0.9 nM	0.2 nM	0.1 nM	C=C1[C@H](O)CC(=C/C=C2\CCC[C@]3(C)[C@@H]([C@H](C)[C@@H](C)CCC(C)(C)O)CC[C@@H]23)C[C@H]1O	inactive	2.2	inactive				
0.08 nM	0.007 nM		C=C1[C@H](O)CC(=C/C=C2\CCC[C@]3(C)[C@@H]([C@@H](C)CCCC(C)(C)O)CC[C@@H]23)C[C@H]1O [DP001]		25					
0.02 nM	0.007 nM	0.04 nM	C=C1[C@H](O)CC(=C/C=C2\CCC[C@]3(C)[C@@H]([C@@H](C)[C@H](C)CCC(C)(C)O)CC[C@@H]23)C[C@H]1O		100				Active	Active
